# Screens from PubChem BioAssay.
# A selection: hits, their analogues and other compounds. The true share with any hit is near 3.5%.
# RGS4 act – RGS4 potentiators or activators, primary screen, cell-based, HEK293 M3R inducible RGS4, calcium flux | B-score at 10 µM | carbachol calcium flux Fluo4; stronger effect = lower value | 0.92% of 310,000 active;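 active = B-score of the integrated calcium signal more than 4 SD below the library mean, with starting fluorescence not abnormally high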;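 also: negative B-score means reduced calcium response which marks RGS4 activation or potentiation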
#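 Material: Inducible-RGS4 HEK293 cells carrying M3 receptor; also added: carbachol at ECmax as muscarinic agonist stimulus; incubation: compound preincubation 20 min at room temperature before agonist; signal: Fluo4-AM (2 µM) calcium-flux fluorescence, kinetic read; measure: integrated calcium ratio converted to B score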
# MrgX1 PAM – positive allosteric modulators of MrgX1, primary screen, HEK293 cells, Fluo-4 calcium flux. Mas-related G-protein coupled receptor member X1 (Homo sapiens), Q96LB2. FDSS; stronger effect = higher value. B-score at 10 µM. 0.63% of 310,000 active;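 active = plate-corrected calcium response at least 3 library SD above typical, normal starting fluorescence, not activating the receptor alone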;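 also: compound read alongside a low EC10 to EC30 dose of BAM8-22 agonist; peak minus trough fluorescence over baseline measured at the second addition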
# Target sequence (Q96LB2 whole entry, looked up): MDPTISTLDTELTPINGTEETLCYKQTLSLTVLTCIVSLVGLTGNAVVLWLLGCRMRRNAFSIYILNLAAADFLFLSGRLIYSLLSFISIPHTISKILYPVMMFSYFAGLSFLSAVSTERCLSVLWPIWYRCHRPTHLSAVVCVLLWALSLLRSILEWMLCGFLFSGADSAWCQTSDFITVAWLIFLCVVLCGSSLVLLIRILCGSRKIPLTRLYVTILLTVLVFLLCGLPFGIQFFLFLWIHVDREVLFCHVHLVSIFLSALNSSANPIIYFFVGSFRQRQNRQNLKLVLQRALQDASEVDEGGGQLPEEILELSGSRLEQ
# MrgX1 antag – antagonists of human MrgX1 receptor, primary screen, HEK293 cells, Fluo-4 calcium flux; AID 588676, 2011; Mas-related G-protein coupled receptor member X1 (Homo sapiens), Q96LB2; B-score at 10 µM; 1.3% of 310,000 active; BAM8-22 antagonism; stronger effect = lower value;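 active = calcium-response B-score plate-corrected more than 3 library SD below zero, starting fluorescence within 5 deviations, no agonist response on first addition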;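 also: peak minus trough fluorescence over baseline after final BAM8-22 challenge near maximal dose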
# MrgX1 agonist – agonists of human MrgX1 receptor, primary screen, HEK293 cells, Fluo-4 calcium flux | Fluo-4 calcium fluorescence, agonist mode; stronger effect = higher value | B-score at 10 µM | 0.44% of 310,000 active;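 active = calcium response B-score plate-corrected fluorescence ratio at least 3 library SD, with starting fluorescence B-score inside 5 SD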
#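 Test system: Stable human MrgX1 HEK293 cell line | Schedule: Overnight plating before 1 h dye loading | Read-out basis: Baseline-normalised fluorescence change ratio, B-scored | Detection: Kinetic calcium dye fluorescence, Fluo-4 NW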
# RGS4 block – RGS4 inhibitors, primary screen, cell-based, HEK293 M3R inducible RGS4, calcium flux. B-score at 10 µM. Fluo-4 calcium flux; stronger effect = higher value; triggered by carbachol at its EC20. Regulator of G-protein signaling 4 (Homo sapiens), P49798. 0.45% of 310,000 active;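 active = B-score, a plate-corrected calcium signal, over three deviations above library mean, with baseline fluorescence within five deviations of library mean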;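 also: RGS4 expression induced by doxycycline in cells with stable M3 receptor; B-score is computed from the integrated fluorescence ratio over baseline after carbachol; higher B-score means a larger calcium signal and so more RGS4 inhibition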
# Active calls of the source: *; i = inactive; nt = not tested or not shown.
SMILES,RGS4 act,MrgX1 PAM,MrgX1 antag,MrgX1 agonist,RGS4 block
C[n+]1cccc(C2C(C#N)=C(N)Oc3c2ccc2ccccc32)c1 (configuration not stated),i,i,i,i,i
CCN(CC)CCNC(=O)c1cc([N+](=O)[O-])c(N(C)C)cc1OC,i,i,i,i,i
CCN(CC)c1ccc(C=C2C(=O)OC3(CCCCC3)OC2=O)cc1,i,i,i,33.1*,i
O=C1/C(=C/C=C/c2ccco2)SC(=S)N1NS(=O)(=O)c1ccccc1,nt,7.9*,i,i,nt
O=C(CN(Cc1ccccc1)S(=O)(=O)c1ccc2c(c1)OCCO2)N/N=C/c1ccc(F)cc1,i,i,i,i,i
Cc1ccc2nc(N(CCCN(C)C)C(=O)c3cc(-c4cccs4)nc4ccccc34)sc2c1,-7.76*,i,i,i,i
Nc1nc(Nc2cccc(F)c2)nc(NCCO)c1[N+](=O)[O-],i,i,i,i,i
Cc1ccc(C[n+]2cccc(-c3ccccc3)c2)c(C)c1,i,i,i,i,i
Cc1cc(O)c(-c2cc(C(=O)Nc3ccc(S(=O)(=O)N4CCOCC4)cc3)[nH]n2)cc1C,i,i,i,i,i
CN(C)c1ccc(/C=C/c2nc3ccccc3s2)cc1,-7.49*,i,-6.34*,i,i
C=CCn1c(SCC(=O)Nc2sccc2C#N)nc2sc(C)c(C)c2c1=O,i,i,i,i,i
COc1ccc(OC)c(/C=C2\Oc3cc(OCC(=O)N4CCC(C(=O)O)CC4)ccc3C2=O)c1,i,i,i,54.8*,i
COCCNC(=O)c1sc2nc(-c3ccccc3)cn2c1C,i,i,i,i,i
COC(=O)Nc1c(-c2ccccc2)nc2ccc(C)cn12,i,i,i,i,i
CCN(CC)S(=O)(=O)c1cc(C)c(C)cc1Br,i,i,i,i,i
O=C1CSC(=Nc2ccccc2[N+](=O)[O-])N1,i,i,-4.64*,i,i
CCOC(=O)Nc1ccc2c(c1)N(C(=O)N(C)C)c1ccccc1CC2,i,i,i,i,i
N#CCCCN1C(=O)C(=C(C#N)C#N)c2ccccc21,i,i,i,32.9*,i
COc1cc2c(cc1NC(=O)C(C)Sc1ccc(C)cc1)oc1ccccc12 (configuration not stated),-7*,i,i,i,i
Cn1c(=O)c([N+](=O)[O-])c(NCC(O)c2ccccc2)c2ccccc21 (configuration not stated),i,i,-5.65*,i,i
CCOC(=O)c1sc(N/N=C/c2ccccc2)nc1C,i,i,i,i,i
CC(=O)OCCCN(C)CC/C=C1/c2ccccc2CSc2ccccc21,-7.89*,i,i,i,i
CC1(NC(=O)CC[N+](C)(C)CCO)CS(=O)(=O)CC1S(=O)(=O)[O-] (configuration not stated),i,i,-5.25*,i,i
O=C(Nc1ncccc1O)c1ccc(OCC2CCCO2)cc1 (configuration not stated),i,i,i,i,i
Oc1oc(-c2ccccc2)nc1C=Nc1cccc2ccccc12,-7.15*,i,i,i,i
Clc1cccc(NCc2nnc(SCc3ccc(Cl)cc3Cl)o2)c1,-8.59*,i,i,i,i
CSc1ccccc1NC(=S)NCc1ccc(Cl)cc1,i,i,i,i,i
O=C(CC(=O)NC1CCCCC1)N/N=C/c1ccccc1[N+](=O)[O-],i,i,i,i,i
CCN(CC)S(=O)(=O)c1ccc(Cl)c(C(=O)Oc2cccc(-c3cnc4ccccc4n3)c2)c1,-7.07*,i,i,i,i
